An excerpt weighted towards active compounds, which were near 2.7% of everything screened.
PAFAH1B2 FP inh – PAFAH1B2 (human) inhibition; recombinant PAFAH1B2, FP-rhodamine activity probe, fluorescence polarization; inhibition, % at 3.39 µM; 340,000 compounds, 1.2% hits;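 active = inhibition above the mean of all tested compounds plus 3 SD, cut at about 24% in these data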;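 note: 0% = enzyme with DMSO and 100% = wells lacking PAFAH1B2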
PAFAH1B3 FP inh – PAFAH1B3 (human) inhibition; inhibition, % at 3.39 µM; 340,000 compounds, 0.28% hits; AID 492972; Q15102; recombinant PAFAH1B3, FP-rhodamine probe, fluorescence polarization;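 active = inhibition above the screen-wide average of all tested compounds plus 3 SD, cut at about 25% in these data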;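 note: 0% = enzyme with DMSO only and 100% = wells lacking PAFAH1B3 protein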
pPAFAH inh – inhibitors of human plasma PAF acetylhydrolase (pPAFAH) | inhibition, % at 3.39 µM | AID 463082 | recombinant pPAFAH, FP-rhodamine probe fluorescence polarization | 330,000 compounds, 1.5% hits;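 active = inhibition above the mean inhibition across the screen plus 3 SD, cut at about 25% in these data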;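 note: inhibitors block binding of the rhodamine activity-based probe so polarization drops; 0% = enzyme with DMSO and 100% = wells lacking pPAFAH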
Target sequence (Q13093 whole entry, looked up): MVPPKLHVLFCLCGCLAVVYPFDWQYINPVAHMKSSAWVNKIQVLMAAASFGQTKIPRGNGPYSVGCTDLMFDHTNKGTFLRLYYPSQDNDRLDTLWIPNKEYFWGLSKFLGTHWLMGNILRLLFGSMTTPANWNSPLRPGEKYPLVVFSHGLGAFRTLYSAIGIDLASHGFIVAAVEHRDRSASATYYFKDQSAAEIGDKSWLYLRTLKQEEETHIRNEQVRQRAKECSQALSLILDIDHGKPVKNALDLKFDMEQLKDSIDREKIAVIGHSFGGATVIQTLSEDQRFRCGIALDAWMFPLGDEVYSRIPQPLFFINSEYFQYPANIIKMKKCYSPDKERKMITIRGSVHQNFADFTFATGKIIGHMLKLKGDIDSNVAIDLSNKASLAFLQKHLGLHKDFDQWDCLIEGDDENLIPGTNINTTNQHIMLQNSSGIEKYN
RBBP9 inh – human RBBP9 hydrolase inhibition; inhibition, % at 7.94 µM; 220,000 compounds, 0.2% hits; O75884; AID 1515; recombinant RBBP9, FP-Rh probe fluorescence polarization;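 active = inhibition above the campaign mean of all tested compounds plus 3 SD, cut at about 14% in these data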;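 note: plate controls were DMSO wells with RBBP9 for no effect and wells lacking RBBP9 protein for full effect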
Target sequence (O75884 whole entry, looked up): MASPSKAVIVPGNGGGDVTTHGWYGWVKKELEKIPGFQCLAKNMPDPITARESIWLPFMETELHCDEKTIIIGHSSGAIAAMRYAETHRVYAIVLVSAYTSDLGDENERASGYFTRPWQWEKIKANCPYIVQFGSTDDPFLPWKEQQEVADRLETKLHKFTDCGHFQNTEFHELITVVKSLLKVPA
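Test system: recombinant human RBBP9. Quantity: 2.5 µM RBBP9 dispensing solution, before mixing. Detection: FP readout at 525/598 nm. Reagent: Serine-hydrolase probe FP-Rh, 375 nM pre-mixing. Measure: % inhibition. Control set: DMSO-treated enzyme wells and wells lacking RBBP9. Buffer or medium: Tris-NaCl-Pluronic buffer, pH 8.0. Times: preincubation 30 min plus labeling 45 min at 25 °C.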
PAFAH2 FP inh – inhibitors of human PAFAH2; Q99487; recombinant PAFAH2, FP-rhodamine activity probe, fluorescence polarization; inhibition, % at 3.39 µM; 340,000 compounds, 0.99% hits;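 active = inhibition above the mean over all tested compounds plus 3 SD, cut at about 30% in these data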;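 note: inhibitors block probe labeling of enzyme so polarization drops; 0% = enzyme with DMSO and 100% = wells lacking PAFAH2 protein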
Starred values were filed as active, the others as inactive; nt = no result shown.

SMILES	PAFAH1B2 FP inh	PAFAH1B3 FP inh	pPAFAH inh	RBBP9 inh	PAFAH2 FP inh
COc1ccccc1CNC(=O)N1CCN(S(=O)(=O)c2ccccc2)CC1	8	9	2	nt	-2
Cc1ccc(C)c(NC(=O)CN(C)C(=O)c2cccc(N3C(=O)CCC3=O)c2)c1	-2	12	4	nt	3
O=C(/C=C/c1ccccc1)NCCSc1ccc(Cl)cc1	29*	4	2	-8	2
Cc1ccc(S(=O)(=O)N2[C@@H](c3ccc(C#N)cc3)C(C(=O)O)=C[C@H]2CC2CCCC2)cc1	27*	-1	2	nt	4
O=C(COC(=O)c1ccccc1Br)NC1CCCCCCC1	12	14	32*	nt	86*
CCOc1ccccc1OCCCC(=O)N1CCN(S(=O)(=O)c2ccc(C)cc2)CC1	29*	15	2	5	6
COc1cccc(NC(=O)CSc2nnc3ccc(-c4ccncc4)nn23)c1	1	5	nt	nt	1
COc1ccc(Cc2nnc(SCC(=O)Nc3ccccc3C#N)o2)cc1	2	-1	1	nt	5
CCNc1nc(NC(C)C)nc(N(C#N)CCOc2ccc(Cl)cc2Cl)n1	3	-6	-1	-3	4
C=C1C(=O)[C@@]23[C@H](O)C[C@@H]4C(C)(C)CC[C@H](O)[C@]4(C)[C@@H]2C[C@H](O)[C@@H]1[C@H]3O	81*	-5	2	2	-2
CSCC(=O)NC1CCCc2c1cnn2-c1ccc(C)c(C)c1 (stereo unspecified)	3	3	0	nt	3
CC(c1nnc(SCC(=O)c2c(N)n(C3CC3)c(=O)[nH]c2=O)n1-c1ccc(F)cc1)N(C)C (stereo unspecified)	2	3	-2	nt	-2
CC(Oc1ccc2c(-c3ccccc3)cc(=O)oc2c1)C(=O)NC(Cc1c[nH]c2ccc(O)cc12)C(=O)O (stereo unspecified)	71*	7	15	nt	-2
O=CNCC(=O)NCCc1ccc(Cl)cc1	1	-4	1	-10	-4
O=C(CCN1C(=O)/C(=C/c2ccco2)SC1=S)Nc1ccc(O)cc1C(=O)O	3	12	nt	nt	15
O=C(O)CNC(=O)C12CC3CC(CC(Cl)(C3)C1)C2	33*	7	2	2	0
O=C(COC(=O)Cc1ccc(Br)cc1)NCC1CCCCC1	9	1	31*	-6	5
CC(C)(C)c1cc(=O)[nH]c(SCc2ccccc2Cl)n1	12	4	27*	-7	16
N#Cc1cccc(S(=O)(=O)NCc2nnc3ccccn23)c1	6	3	-1	nt	0
Nc1c(N2CCCC2)cc(Cl)c2nonc12	13	66*	15	-2	35*
COc1ccc(C(=O)N2CCNC(=O)C2)cc1S(=O)(=O)Nc1ccc(Br)cc1	6	2	34*	nt	0
Cc1noc(NS(=O)(=O)c2ccc(NC(=O)C(Cl)(Cl)Cl)cc2)c1C	7	-3	-2	nt	3
O=C(OCC(=O)c1ccc(Cl)s1)c1cnccn1	3	2	26*	nt	8
O=C(CC(C(=O)O)P(=O)(c1ccccc1)c1ccccc1)c1ccccc1 (stereo unspecified)	7	5	-4	-7	0
CC(Oc1ccc(Cl)cc1)c1ccnn1S(=O)(=O)c1ccccc1 (stereo unspecified)	51*	3	15	-2	-4
SMILES	PAFAH1B2 FP inh	PAFAH1B3 FP inh	pPAFAH inh	RBBP9 inh	PAFAH2 FP inh
O=C(Nc1ncccc1O)c1cccc(S(=O)(=O)N2CCc3ccccc32)c1	48*	-5	5	-10	34*
CCOc1cc(C(=O)OCc2cccc(OC)c2OC)ccc1OCC(=O)N1CCOCC1	1	-7	32*	nt	3
CCN(Cc1ccc(N(C)C)cc1)C(C)C(=O)Nc1ccc(S(=O)(=O)N2CCCC2)cc1 (stereo unspecified)	4	2	1	nt	-2
Cc1cc(C)c2nc(NC(=O)[C@@H](NC(=O)c3cccc(S(=O)(=O)N4CCOCC4)c3)C(C)C)sc2c1	-7	-10	-3	-18	-6
O=C1CC(c2ccc(S(=O)(=O)NCc3ccccc3)cc2)CN1 (stereo unspecified)	3	-3	-4	-8	-4
CC1CCN(S(=O)(=O)c2ccc(S(=O)(=O)NCC(=O)C(C)(C)C)cc2)CC1	26*	0	2	-2	-2
COc1ccccc1NS(=O)(=O)c1ccc(N/N=C/c2ccccc2OCC(=O)O)c([N+](=O)[O-])c1	9	13	29*	5	15
CC1CCCN(S(=O)(=O)c2ccc(NC(=O)[C@@H]3CCCN3C(=O)c3cccs3)cc2)C1 (stereo partly specified)	1	11	30*	nt	-2
CCCCCSc1nnc(-c2cc(Br)ccc2N)c(=O)[nH]1	27*	8	6	4	11
COC(=O)c1ccc(C)c(NC(=O)CCNC(=O)c2ccc([N+](=O)[O-])cc2)c1	3	-3	29*	-5	-5
CC(C)CC(=O)Nc1cccc(C(=O)Nc2ccccc2C(=O)O)c1	0	7	0	3	0
O=C(N/N=C/c1cc([N+](=O)[O-])cc([N+](=O)[O-])c1O)/C(=C\c1cccs1)NC(=O)c1ccccc1	10	12	31*	0	14
CC(C)Sc1n[nH]c2nc3c(c(=O)n12)C1(CCCC1)Cc1ccccc1-3	nt	nt	nt	4	nt
O=C(Nc1cc(S(=O)(=O)N2CCCCCC2)ccc1OCC(F)(F)F)c1ccc(=O)[nH]c1	8	14	-6	nt	5
CC(=O)NCC(=O)N1CCCC(C(=O)c2ccc(Oc3ccccc3)cc2)C1 (stereo unspecified)	6	12	8	-1	4
O=C(COC(=O)/C=C/c1cccc(Cl)c1)Nc1c(F)cccc1F	1	2	1	nt	2
O=C(COC(=O)c1ccc(Br)c(S(=O)(=O)N2CCOCC2)c1)NCCc1ccccc1	1	6	1	nt	11
CCNC(=O)COC(=O)/C=C/c1cccs1	9	8	-2	0	16
N#C/C(=C/c1cn[nH]c1-c1ccc(Br)cc1)C(=O)O	30*	18	9	-5	8
COCCn1c(CCC(=O)O)ccc1-c1cccs1	-4	-4	6	-4	-4
O=C(CN1CCN(S(=O)(=O)c2ccc(Cl)cc2)CC1)c1ccc(O)c(O)c1	33*	6	16	nt	4
CN(C)/C=C1\Oc2ccc3ccccc3c2C1=O	3	1	1	-8	0
CC(=O)c1ccc2c(c1)C1C=CCC1C(c1cc3c(cc1Br)OCO3)N2 (stereo unspecified)	1	8	3	nt	1
COc1ccc(Cl)cc1C(=O)NNC1CC(=O)N(Cc2ccc(Cl)cc2)C1=O (stereo unspecified)	16	-5	8	-10	-3
COc1ccc(C(=O)CCC(=O)N2CCN(c3ccc([N+](=O)[O-])cc3)CC2)cc1	2	-1	2	nt	-1
SMILES	PAFAH1B2 FP inh	PAFAH1B3 FP inh	pPAFAH inh	RBBP9 inh	PAFAH2 FP inh
NC(=O)NC(=O)COC(=O)c1cccc(NS(=O)(=O)/C=C/c2ccccc2)c1	7	9	6	-15	4
Cc1nc2cc(Cl)ccc2n1-c1ccccc1	6	1	25*	-7	5
O=Cc1cc(N=Nc2ccccc2Cl)ccc1O	9	13	28*	4	10
c1ccc(CNc2nc(CN3CCOCC3)nc3scc(-c4ccccc4)c23)cc1	4	1	34*	-9	0
O=C1C=C(NCCc2ccccc2)C2(CCCCC2)O1	2	-5	-3	-9	3
CN(C)c1ccc(/C=N/NC(=O)CN2CCCCC2)cc1Br	3	13	2	nt	1

Screening data as filed in PubChem.
